Most compounds without a hit are left out; they make up all but 2.8% or so of the library.
NPY-Y2 PAM-ag: potentiates or activates human NPY-Y2 receptor. AID 1359. 0.45% of 220,000 active. activation, % at 3.6 µM. cells expressing NPY-Y2, potentiator/agonist read-out; in the data active means activation above about 27%;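 further: cells stimulated with NPY near EC25 plus isoproterenol at EC100; 0% = vehicle plus submaximal agonist and 100% = vehicle plus saturating agonist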
Target sequence (P49146 whole entry, looked up): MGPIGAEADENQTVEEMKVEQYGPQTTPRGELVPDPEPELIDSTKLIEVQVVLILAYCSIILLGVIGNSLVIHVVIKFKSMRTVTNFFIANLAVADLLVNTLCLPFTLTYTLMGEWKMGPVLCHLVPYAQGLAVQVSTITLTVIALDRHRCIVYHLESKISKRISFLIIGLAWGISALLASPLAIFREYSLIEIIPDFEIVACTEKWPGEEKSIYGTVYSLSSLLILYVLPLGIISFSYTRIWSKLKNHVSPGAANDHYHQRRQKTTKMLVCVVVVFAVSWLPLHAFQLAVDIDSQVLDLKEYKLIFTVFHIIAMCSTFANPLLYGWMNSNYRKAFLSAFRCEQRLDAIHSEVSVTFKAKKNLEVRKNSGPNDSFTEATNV
NPY Y1 blocker: antagonists of human neuropeptide Y receptor Y1 | HEK293-CNG Y1 cells, membrane potential fluorescence; NPY at EC95, then isoproterenol | inhibition, % at 3.6 µM | P25929 | 1% of 200,000 active;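 active means inhibition above the campaign mean inhibition of all tested compounds plus 3 SD, cut at about 20% in these data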;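 further: 0% = DMSO wells given NPY plus isoproterenol and 100% = isoproterenol alone without NPY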
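Assay system: HEK293 Y1/CNG channel cell line; Doses: single compound dose of 3.6 µM, 0.4% DMSO; Timing: dye 3 h, compound 60 min room temperature, stimulation 45 min; Technique: Membrane-potential fluorescent dye readout; Measure: % inhibition of NPY effect.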
NPY Y2 blocker: blocks the human neuropeptide Y Y2 receptor. 0.99% of 140,000 active. P49146. NPY-Y2 expressing cells, antagonist mode. inhibition, % at 2.7 µM. AID 793; in the data active means inhibition above about 17%;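 further: 0% = vehicle with agonist challenge and 100% = reference antagonist with challenge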
Mdm2 ligase inh: Mdm2 E3 ligase (human) inhibition. Q00987. cell-based MDM2 ubiquitination luciferase reporter, 2 h; 0 = plate control, 100 = twice control, blank-subtracted. signal enhancement, % at 5 µM. 0.11% of 210,000 active;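 active means signal enhancement of 30% or more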;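 further: luminescence tracks abundance of the self-degrading MDM2-luciferase fusion protein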
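Buffer or medium: Cells held in DMEM | Assay system: Stable mammalian line carrying autodegrading MDM2–luciferase fusion reporter | Quantity: 2000 cells/well | Times: 4 h settle plus 2 h compound, 37 °C | Doses: One concentration, 5 µM, with 0.2% DMSO | Technique: Luminescence with SteadyLite reagent, 15 min at room temperature | Benchmarks: Plate controls and plate blanks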
NPY-Y1 PAM-ag: human NPY-Y1 potentiation or agonism, primary screen. NPY-Y1 expressing cells, potentiator/agonist activation. activation, % at 3.6 µM. 0.37% of 220,000 active; in the data active means activation above about 33%, passing the limit was not always enough;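 further: cells stimulated with NPY at EC10 then isoproterenol at EC100; 0% = low agonist plus stimulus and 100% = saturating agonist plus stimulus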
Measles CPE: protection of cells from measles virus; Measles virus-infected cells, CPE protection, absorbance; protection (pct of control), % at 4 µM; 1.5% of 140,000 active; AID 841; in the data active means protection mostly above about 24%, no sharp cut-off; inactive means mostly below about 26%
NPY-Y2 confirm: human NPY-Y2 potentiation or agonism, confirmation; shares compounds with NPY-Y2 PAM-ag; cell-based NPY-Y2 potentiator/agonist assay; activation, % at 3.6 µM; 20% of 450 active; AID 1539; in the data active means activation above about 33%
NPY-Y1 counter: counter-screen for NPY-Y2 potentiators or agonists: NPY-Y1 potentiators or agonists; shares compounds with NPY-Y2 PAM-ag; Y1 HEK293-CNG cells, membrane potential fluorescence; activation, % at 3.6 µM; 20% of 450 active; AID 1651; in the data active means activation above about 45%;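 further: cells stimulated with submaximal NPY then isoproterenol with phosphodiesterase inhibitor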
NPY-Y1 ag 2: human NPY-Y1 agonism as NPY-Y2 potentiator counter-screen | shares compounds with NPY-Y2 PAM-ag | HEK293 Y1-CNGC, membrane potential fluorescence | activation, % at 3.6 µM | 37% of 450 active | AID 1702;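 active means activation above the mean of DMSO-only control wells plus 3 SD, cut at about 18% in these data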;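 further: cells stimulated with 1 µM isoproterenol plus the PDE inhibitor Ro 20-1724; 0% = isoproterenol with DMSO and no NPY and 100% = 40 nM NPY; Y1 agonists lower the membrane potential dye signal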
CNGC inh: counter-screen for NPY-Y2 potentiators: inhibitors of CNG channel activity; 32% of 450 active; HEK293-CNG parental, isoproterenol cAMP, membrane potential fluorescence; shares compounds with NPY-Y2 PAM-ag; inhibition, % at 3.6 µM;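 active means inhibition above the control-well mean plus 3 SD of those wells, cut at about 22% in these data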;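 further: 0% = DMSO with isoproterenol and 100% = DMSO without isoproterenol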
Y2 agonist ctr: activates human NPY-Y2 receptor in potentiator counter-screen. shares compounds with NPY-Y2 PAM-ag. HEK293 Y2/CNGC cells, membrane potential fluorescence, agonist mode. activation, % at 3.6 µM. 56% of 450 active;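 active means activation above the mean of solvent-only control wells plus 3 SD, cut at about 10% in these data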;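 further: cells stimulated by isoproterenol with no NPY added so direct agonism is tested; 0% = DMSO with isoproterenol alone and 100% = NPY at EC100 plus isoproterenol; agonism lowers probe fluorescence through less cAMP and CNG channel opening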
Active calls of the source: *; . = not tested or not shown.

SMILES | NPY-Y2 PAM-ag | NPY Y1 blocker | NPY Y2 blocker | Mdm2 ligase inh | NPY-Y1 PAM-ag | Measles CPE | NPY-Y2 confirm | NPY-Y1 counter | NPY-Y1 ag 2 | CNGC inh | Y2 agonist ctr
Cc1ccc(OCC(=O)Nc2ccccc2-c2ccccc2)cc1 | -36 | 7 | 7 | 24 | -43 | 14 | . | . | . | . | .
O=C(Nc1ccc(F)cc1)NC1CCCCC1 | 99* | 2 | 1 | -5 | -11 | 3 | -5 | -3 | -6 | -8 | -11
Cc1cccc(C)c1OCC(O)CNC(C)(C)C (stereo unspecified) | 41* | 3 | 1 | -17 | 19 | 4 | 12 | 13 | 9 | 12 | 13*
CCOC(=O)C(=CN(CCc1ccccc1)CC(=O)OC)C(=O)OCC | -1 | 3 | -2 | . | -10 | 13 | . | . | . | . | .
O=C(CSc1nc2ccccc2c(=O)n1-c1ccc(F)cc1)Nc1cc(S(=O)(=O)N2CCOCC2)ccc1Cl | -3 | 8 | 3 | 5 | -33 | 4 | . | . | . | . | .
COCCNC(=O)[C@H](CSCc1ccccc1)N1Cc2ccccc2C1=O | 102* | . | . | . | 4 | . | 0 | 3 | 3 | -1 | 5
CCSc1nnc(NC(=O)CCNS(=O)(=O)c2cc(Br)cnc2N)s1 | 28* | 1 | -4 | -14 | 0 | 6 | 11 | 3 | 24* | 16 | 24*
O=C(O)C1CCCN1c1nc(C(F)(F)F)nc2ccccc12 (stereo unspecified) | 75* | 4 | . | . | 6 | . | -3 | -11 | -14 | -12 | 4
CC(C)[C@H](NC(=O)c1ccccc1)C(=O)OCC(=O)N1CCCc2ccccc21 | -1 | 2 | 2 | 17 | -9 | 8 | . | . | . | . | .
O=C(Nc1cc(S(=O)(=O)N2CCCCC2)ccc1Cl)c1ccccc1NS(=O)(=O)c1ccc(F)cc1 | 42* | 6 | 3 | -25 | -59 | 4 | 30 | 5 | 0 | 14 | 19*

From PubChem BioAssay
